Measurements: ChEMBL document CHEMBL1156678, “A new class of analgesic agents toward prostacyclin receptor inhibition: synthesis, biological studies and QSAR analysis of 1-hydroxyl-2-substituted phenyl-4,4,5,5-tetramethylimidazolines” (Eur J Med Chem, 2008)

Columns and labels:
[1] = tested on: Mus musculus; experiment: Analgesic activity in ICR mouse assessed as pain threshold variation at 0.013 mmol/kg, ip after 30 mins by tail flick test relative to control; type: functional
Procedure, shortened: (§1)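 Male ICR mice (25 ± 2 g), kept on a 12/12 h light/dark cycle at 21 ± 2 °C for one day before use. Each received a single i.p. injection in 0.2 ml saline + 0.01 ml DMSO + 0.02 ml Tween-80. Vehicle-only mice served as controls. Basal tail-flick threshold was measured four times (BPT). Thresholds were then read every 30 min for 150 min. PTV = (post-dose threshold − BPT)/BPT. n = 10, x ± SD.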

[2] = tested on: Mus musculus; experiment: Analgesic activity in ICR mouse assessed as pain threshold variation at 0.0013 mmol/kg, ip after 90 mins by tail flick test relative to control; type: functional; procedure, shortened: as §1
[3] = tested on: Mus musculus; experiment: Thrombotic toxicity in ICR mouse assessed as tail bleeding time at 1.3 mmol/kg, ip after 30 mins; type: organism-based; details: in vivo, 0.5 h
Procedure, shortened: (§2)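 Male ICR mice (25 ± 2 g) were kept one day on a 12/12 h light/dark cycle at 21 ± 2 °C. Each received a single i.p. dose of 1.30 mmol/kg in saline/DMSO/Tween-80 (0.2/0.01/0.02 ml), or the solvent only. The restrained mouse had 1 mm cut from the tail before dosing and at 5, 15, 30 and 60 min. Bleeding time (s) is reported as mean ± SD.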

[4] = tested on: Mus musculus; experiment: Thrombotic toxicity in ICR mouse assessed as tail bleeding time at 1.3 mmol/kg, ip after 60 mins; type: organism-based; details: in vivo, 1 h; procedure, shortened: as §2
[5] = tested on: Mus musculus; experiment: Analgesic activity in ICR mouse assessed as pain threshold variation at 0.0013 mmol/kg, ip after 30 mins by tail flick test relative to control; type: functional; procedure, shortened: as §1
[6] = tested on: Mus musculus; experiment: Analgesic activity in ICR mouse assessed as pain threshold variation at 0.13 mmol/kg, ip after 120 mins by tail flick test; type: functional; procedure, shortened: as §1
[7] = tested on: Mus musculus; experiment: Analgesic activity in ICR mouse assessed as pain threshold variation at 0.013 mmol/kg, ip after 150 mins by tail flick test relative to control; type: functional; procedure, shortened: as §1
[8] = tested on: Mus musculus; experiment: Analgesic activity in ICR mouse assessed as pain threshold variation at 0.013 mmol/kg, ip after 90 mins by tail flick test relative to control; type: functional; procedure, shortened: as §1
[9] = tested on: Mus musculus; experiment: Analgesic activity in ICR mouse assessed as pain threshold variation at 0.013 mmol/kg, ip after 120 mins by tail flick test relative to control; type: functional; procedure, shortened: as §1
[10] = tested on: Mus musculus; experiment: Analgesic activity in ICR mouse assessed as pain threshold variation at 0.13 mmol/kg, ip after 150 mins by tail flick test; type: functional; procedure, shortened: as §1
[11] = tested on: Mus musculus; experiment: Analgesic activity in ICR mouse assessed as pain threshold variation at 0.13 mmol/kg, ip after 30 mins by tail flick test relative to control; type: functional; procedure, shortened: as §1
[12] = tested on: Mus musculus; experiment: Analgesic activity in ICR mouse assessed as pain threshold variation at 0.0013 mmol/kg, ip after 120 mins by tail flick test relative to control; type: functional; procedure, shortened: as §1
[13] = tested on: Mus musculus; experiment: Analgesic activity in ICR mouse assessed as pain threshold variation at 0.13 mmol/kg, ip after 90 mins by tail flick test relative to control; type: functional; procedure, shortened: as §1
[14] = tested on: Mus musculus; experiment: Analgesic activity in ICR mouse assessed as pain threshold variation at 0.0013 mmol/kg, ip after 150 mins by tail flick test relative to control; type: functional; procedure, shortened: as §1
[15] = tested on: Mus musculus; experiment: Analgesic activity in ICR mouse assessed as pain threshold variation at 0.0013 mmol/kg, ip after 60 mins by tail flick test relative to control; type: functional; procedure, shortened: as §1
[16] = Cardiovascular toxicity in rat aorta assessed as inhibition of noradrenaline-induced vasoconstriction at 5 mM relative to control; type: tissue-based; details: isolated rat aorta
Procedure, shortened: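 Rat aortic strips were contracted with noradrenaline, washed, stabilized for 30 min, and contracted again. At peak contraction, compound was added (final 5 × 10^-3 M) or vehicle alone. The relaxant response was recorded as percentage inhibition of the contraction.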

[17] = tested on: Mus musculus; experiment: Analgesic activity in ICR mouse assessed as pain threshold variation at 0.013 mmol/kg, ip after 60 mins by tail flick test relative to control; type: functional; procedure, shortened: as §1
[18] = tested on: Mus musculus; experiment: Analgesic activity in ICR mouse assessed as pain threshold variation at 0.13 mmol/kg, ip after 60 mins by tail flick test relative to control; type: functional; procedure, shortened: as §1
[19] = tested on: Mus musculus; experiment: Thrombotic toxicity in ICR mouse assessed as tail bleeding time at 1.3 mmol/kg, ip after 5 mins; type: organism-based; details: in vivo; procedure, shortened: as §2
[20] = tested on: Mus musculus; experiment: Thrombotic toxicity in ICR mouse assessed as tail bleeding time at 1.3 mmol/kg, ip after 15 mins; type: organism-based; details: in vivo, 0.25 h; procedure, shortened: as §2

## CC1(C)N=C(c2ccc(Cl)cc2)N(O)C1(C)C
[1]
  Activity: 39.87%
[2]
  Activity: 32.13%
[3]
  Activity: 117 s
[4]
  Activity: 119 s
[5]
  Activity: 24.97%
[6]
  Activity: 74.74%
[7]
  Activity: 62.76%
[8]
  Activity: 50.88%
[9]
  Activity: 50%
[10]
  Activity: 88.42%
[11]
  Activity: 63.85%
[12]
  Activity: 31.55%
[13]
  Activity: 75.61%
[14]
  Activity: 42.74%
[15]
  Activity: 30.02%
[16]
  inhibition at 5000 µM: 23.8%
[17]
  Activity: 47.25%
[18]
  Activity: 70.21%
[19]
  Activity: 117 s
[20]
  Activity: 119 s
